From PubChem
Only some compounds are listed: those with a hit (about 2% of all), similar ones and a draw of the others.
eIF4H FP inh – inhibitors of RNA binding by human eIF4H. inhibition, % at 35 µM. Q15056. eIF4H fluorescence polarization binding assay. actives 0.94% (n = 290,000). AID 2012;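 also: calls also rest on retests at 20 µM and on dose response follow-up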
core dimer inh – HCV core protein dimerization inhibition; TR-FRET GST/Flag-core106 dimerization, 1536-well; inhibition, % at 5 µM; actives 0.33% (n = 300,000);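 active = inhibition above the mean of all tested compounds plus 3 SD, set per screening campaign, cut at about 45% in these data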
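System – GST-tagged and Flag-tagged HCV core protein residues 1-106 · Repeats – one well for each compound · Technique – TR-FRET 671 and 617 nm emission · Doses – one concentration, 5 µM, in 0.5% DMSO · Times – 4 h, 22.5 °C incubation · Also added – Eu donor and XL665 acceptor anti-tag antibodies · Measure – percent inhibition of core106 dimerization signal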
MLLE-PAM2 inh – inhibitors of microRNA-mediated deadenylation, human PABP1 MLLE binding. P11940. GST-MLLE / FITC-PAM2 fluorescence polarization. inhibition, % at 20 µM. actives 0.36% (n = 360,000); in the data active = inhibition above about 35%, passing the limit was not always enough;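 also: plate controls were DMSO wells with GST-MLLE for no effect and wells lacking GST-MLLE protein for full effect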
FID counter – displaces DNA intercalator in HCV helicase counter-screen; inhibition, % at 7.9 µM; AID 1845; actives 0.17% (n = 290,000); DNA fluorescent intercalator displacement, fluorescence; in the data active = inhibition above about 37%;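 also: 0% = vehicle and 100% = reference compound; higher means more ethidium bromide displaced from hairpin DNA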
PABP polyA inh – PABP-poly(A) binding inhibition; P11940; PABP-poly(A) RNA binding, fluorescence polarization; inhibition, % at 35 µM; actives 1% (n = 290,000);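 also: calls also rest on retests at 20 µM and on dose response follow-up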
NS3 helicase inh – HCV NS3 helicase inhibition. NS3 helicase DNA unwinding, Cy5 molecular beacon fluorescence. actives 0.56% (n = 290,000). inhibition, % at 10.9 µM;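 active = inhibition above the mean of all tested compounds plus 3 SD, set per campaign, cut at about 35% in these data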;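 also: 0% = DMSO wells and 100% = thioflavine S control wells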
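Test system: hepatitis C virus NS3 helicase domain fragment enzyme. Also added: annealed dual-labelled DNA beacon duplex, ATP-started. Timing: 60 min unwinding reaction at 25 °C after ATP addition. Technique: Cy5 fluorescence. Measure: % inhibition of unwinding.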
* marks the source's active call; other numbers are inactive results; i = inactive; u = inconclusive; x = no result given. Unless noted, no rule for the calls is given here.

SMILES | eIF4H FP inh | core dimer inh | MLLE-PAM2 inh | FID counter | PABP polyA inh | NS3 helicase inh
CCOC(=O)c1c(C)oc2c1c(C=NCc1ccccn1)c(O)c1ccccc12 | 120.6* | x | 5.4 | 0.0 | 115.5* | 18.2
Cc1ccc(C(=O)C2=C(O)C(=O)N(Cc3cccnc3)C2c2ccc(N(C)C)cc2)o1 (stereo unspecified) | -1.8 | 5.5 | 10.2 | -34.5 | 14.5 | 4.5
Nc1nc(-c2ccccn2)nc(N)c1Cc1ccc(Cl)cc1Cl | 70.3* | 2.5 | -7.7 | -8.8 | -10.9 | -1.6
CCOc1cc(CNCCc2ccc(S(N)(=O)=O)cc2)ccc1OCc1ccc(Cl)cc1 | -5.3 | -13.9 | -12.0 | 36.8* | -23.9 | -90.8
Cc1c(C(=O)NCc2ccc3c(c2)cc(C)n3C)cccc1[N+](=O)[O-] | 19.1 | -6.2 | 47.5* | -8.6 | -0.4 | -20.3
COc1ccc(C)cc1NC(=O)C(NC(=O)c1cc(OC)c(OC)c(OC)c1)C(C)C (stereo unspecified) | 91.4* | 1.3 | -7.5 | -39.8 | 1.6* | -9.0
Cc1ccc(CC(=O)N2CCN(C(=O)C3CCCO3)CC2)cc1 (stereo unspecified) | -6.7 | 9.2 | -1.6 | -9.9 | -8.7 | 11.9
COc1ccc(OC)c(N/C(C)=C/C(=O)c2ccncc2)c1 | u | -3.5 | -4.0 | -25.1 | 29.3* | -8.6
COc1ccc2oc(=O)c(-c3csc(Nc4ccc(O)cc4)n3)cc2c1 | 8.0 | -11.6 | -47.9 | 9.1 | 3.0 | -12.1
CCNC(=O)COC(=O)c1cc(-c2ccc(OC)cc2)nc2ccccc12 | -4.9 | -5.0 | -11.9 | -19.1 | -5.7 | -13.3
CCc1ccc(C2C(C#N)=C(N)SC(N)=C2C#N)cc1 | u | 31.4 | -5.2 | 1.5 | u | 23.9
O=C(COC(=O)c1ccc(NS(=O)(=O)c2cccs2)cc1)NCc1ccco1 | 99.7* | 71.7* | -6.3 | -14.9 | 63.5* | 28.8
C#CCOCCOCCOCCNc1nc(N2CCN(C(=O)[C@H](Cc3cc4ccccc4[nH]3)n3cc([C@@H](N)CC(C)C)nn3)CC2)nc(N2CCN(C(=O)[C@H](Cc3cc4ccccc4[nH]3)n3cc([C@@H](N)CC(C)C)nn3)CC2)n1 | -2.8 | -42.2 | -2.6 | 63.9* | 13.7 | -28.5
CNC[C@@H]1OCc2cnnn2CCCC(=O)N([C@H](C)CO)C[C@H]1C | x | x | -15.9 | x | x | x
CCOc1ccc(NS(=O)(=O)c2cccc(C(=O)N(C)Cc3ccco3)c2)cc1 | x | x | -9.5 | x | x | x
Cc1ccc2nc3c(cc(C#N)c(=O)n3CC3CCCO3)c(=O)n2c1 (stereo unspecified) | 31.9* | x | x | -1.2 | 56.7* | 4.1
CC(C)CCNC(=O)C(c1ccc(O)cc1)N(Cc1ccco1)C(=O)CCC(=O)Nc1nccs1 (stereo unspecified) | -9.7 | -2.7 | 5.8 | -38.6 | 2.9 | 4.2
O=C(N/N=C/c1ccc([N+](=O)[O-])o1)c1sc2ccccc2c1Cl | 72.3* | 3.5 | -25.6 | 1.5 | 37.9 | 13.3
CCc1ccc(C(=O)NC(=S)Nc2ccc(N3CCOCC3)cc2)cc1 | -1.1 | -2.2 | 39.5* | -2.8 | 2.0 | 5.2
C/C=C1\NC(=O)[C@H](C)NC(=O)[C@@H](NC(=O)[C@@H](Cc2ccc(O)cc2)NC(=O)[C@@H](NC(=O)/C(C)=C/C)C(C)C)[C@@H](C)OC(=O)[C@H](CCCCc2ccc(O)cc2)NC(=O)[C@@H](CCC(=O)O)NC1=O | x | x | 12.7 | x | x | x
COc1ccc(OC)c(NC(=O)CSc2nnc(CNC(=O)c3cc(OC)c(OC)c(OC)c3)o2)c1 | -8.7 | -1.3 | -15.9 | -27.6 | 17.6 | 1.1
O=C1C=C(c2ccc(CO)cc2)C[C@@H](c2ccc(F)cc2)C1 | x | x | -10.1 | x | x | x
O=C(/C=C/c1ccco1)NC(=S)Nc1ccccc1 | 26.7 | 6.8 | 9.8 | -9.3 | 7.9 | 23.6
CC(C)c1cc(C(C)C)c(S(=O)(=O)N2c3ccccc3[C@@]3(Br)C[C@H]4C(=O)N[C@@H](Cc5ccccc5)C(=O)N4[C@@H]23)c(C(C)C)c1 | x | 46.0* | x | x | x | x
O=C(CC(SCCO)c1ccc2c(c1)OCO2)c1cccs1 (stereo unspecified) | 5.6 | 3.7 | 43.4* | -0.7 | 4.2 | 0.7
SMILES | eIF4H FP inh | core dimer inh | MLLE-PAM2 inh | FID counter | PABP polyA inh | NS3 helicase inh
N#C/C(=C\c1ccc(-c2ccc(C(=O)O)cc2)o1)C(=O)Nc1ccc(F)cc1 | 87.0* | -15.4 | -81.5 | -16.4 | 70.4* | 31.2
O=C(CCCc1ccccc1)Nc1ccnn1C1CCN(Cc2ccccc2)CC1 | x | -12.6 | 0.4 | 20.3 | x | -7.2
CN(C)S(=O)(=O)NCC1CCCN(Cc2cc3ccccc3s2)C1 (stereo unspecified) | x | -1.5 | -2.8 | -2.6 | x | -2.6
Oc1ccc(NCc2cccc(OCc3ccc(F)cc3)c2)cc1 | 33.2 | -2.4 | -8.6 | 0.7 | 30.8 | 7.8
Cc1nccc2oc(=O)c(NC(=O)c3ccc(Cl)cc3)cc12 | -10.3 | 1.6 | 0.0 | 1.4 | -1.7 | 5.0
CC12CC3(C)CC(C)(C1)CC(C(=O)NC(=S)NC(C)(C)C)(C2)C3 | -0.8 | -1.1 | 42.6* | 14.1 | -0.1 | -9.9
CCN(C[C@H]1N[C@@](CC)(C(=O)OC)[C@H]2C(=O)N(C)C(=O)[C@@H]12)C(=O)c1ccc(C(C)(C)C)cc1 | x | x | 21.2 | x | x | x
O=c1[nH]c(=O)n(Cc2ccccc2)c2nc(-c3ccco3)cc(C(F)(F)F)c12 | 4.3 | 21.6 | -17.4 | -2.8 | 3.2 | 7.8
CCOC(=O)c1c(/N=C/N(C)C)sc(/C=N/Nc2ccccc2)c1-c1ccccc1Cl | -9.1 | 17.0 | -23.2 | -4.9 | 94.8* | -3.6
C[C@@H]1CN([C@@H](C)CO)C(=O)CCCn2nncc2CO[C@H]1CN(C)C(=O)OCc1ccccc1 | x | x | -1.1 | x | x | x
NC(=O)c1c(NC(=O)C2CCCO2)sc2c1CCCCC2 (stereo unspecified) | 12.2 | 2.5 | 40.9* | 0.7 | -12.6 | 5.9
O=C(CSc1ncccn1)NN=C1CCCCCC1 | 81.9* | 6.8 | 0.6 | -6.2 | 120.4* | 6.5
NC(=O)c1c(NC(=O)CN2CCN(S(=O)(=O)c3ccccc3)CC2)sc2c1CCC2 | x | 47.5* | -22.1 | x | x | x
COc1cccc(/C=C2/CN(C)CC3=C2OC(N)=C(C#N)C3c2cccc(OC)c2)c1 (stereo unspecified) | 75.2* | 20.6 | -46.9 | -19.1 | 78.4* | -11.7
CCC1CCCCN1CCCNC(=O)c1cn(CC)c2ccc(S(=O)(=O)N3CCc4ccccc4C3)cc2c1=O (stereo unspecified) | -3.1 | 3.0 | -4.2 | 48.8* | 1.6 | -60.3
COc1ccccc1NS(=O)(=O)c1cc(NC(=O)Nc2cccc(C)c2)ccc1N1CCCCC1 | 6.5 | 7.4 | 38.1* | 4.3 | -0.5 | -17.9
CC(C)(C)C(=O)/C(C#N)=C/c1cccs1 | -10.3 | -2.5 | 3.5 | -2.6 | 0.7 | 1.0
C/C(=N\NC(=O)c1ccccc1O)C1C(=O)c2ccccc2C1=O | 11.6 | -2.9 | -8.2 | -14.1 | 25.3 | 8.0
COc1ccccc1C(=O)Nc1sc2c(c1C(=O)NCc1ccco1)CCCC2 | 1.0 | 53.1* | -6.4 | -0.1 | 11.7 | 1.6
O=C(O)c1cn[nH]c1-c1cccc([N+](=O)[O-])c1 | 98.5* | -2.8 | 10.1 | -2.3 | -11.9 | 9.0
O=C(c1ccco1)[C@@H]1[C@@H]2C(=O)N(c3ccc(Br)cc3)C(=O)[C@@H]2C2c3ccccc3C=CN21 (stereo partly specified) | 54.7 | x | 21.4 | -27.1 | 15.9 | 42.8*
Cc1cc(NCC2CCCO2)n2c(nc3ccccc32)c1C#N (stereo unspecified) | 60.6* | 0.2 | -4.2 | -7.2 | 95.6* | -3.5
COC(=O)c1ccccc1NC(=O)CSc1nc(N)cc(=O)[nH]1 | 90.1* | 9.0 | 19.0 | 2.4 | 58.8 | 5.8
Brc1ccc([C@H]2CN3CCSC3=N2)cc1 | x | 3.2 | 14.2 | x | x | x
